Results: ChEMBL document CHEMBL4138314, “Synthesis and Evaluation of N-Phenyl-3-sulfamoyl-benzamide Derivatives as Capsid Assembly Modulators Inhibiting Hepatitis B Virus (HBV)” (J Med Chem, 2018)
Activity calls are given as the source filed them. The calls are words filed in the database; no cut-off is given here.

Tests used:
[1] = Tmax in humanized mouse at 50 mg/kg, sc for 8 days measured on day 8 post last dose by LC-MS/MS analysis; format: ADME, organism-based; details: in vivo
[2] = Tmax in C57BL/6 mouse at 10 mg/kg, po by LC-MS/MS analysis; format: ADME, organism-based; details: in vivo
Method in brief: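 Single-dose PK in C57BL/6 mice given compound intravenously and orally, with oral doses of 10 and 50 mg/kg. Plasma clearance, volume of distribution and oral bioavailability were derived from the plasma profiles.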

[3] = Unbound fraction in human plasma; format: ADME, cell-free
[4] = Half life in C57BL/6 mouse at 50 mg/kg, sc by LC-MS/MS analysis; format: ADME, organism-based; details: in vivo
[5] = Half life in humanized mouse at 50 mg/kg, sc for 8 days measured on day 8 post last dose by LC-MS/MS analysis; format: ADME, organism-based; details: in vivo
[6] = Inhibition of calcium channel (unknown origin); set-up: species or system Homo sapiens
[7] = target: Cytochrome P450 2D6 (Homo sapiens, UniProt P10635); test: Inhibition of CYP2D6 (unknown origin); format: ADME
[8] = AUC (0 to 8 hrs) in humanized mouse at 50 mg/kg, sc measured on day 1 post dose by LC-MS/MS analysis; format: ADME, organism-based; set-up: dose 50 mg/kg, time < 8 hr, route subcutaneous; details: in vivo
[9] = Half life in C57BL/6 mouse at 10 mg/kg, po by LC-MS/MS analysis; format: ADME, organism-based; details: in vivo
Method in brief: (§1)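 Single-dose PK in C57BL/6 mice after intravenous or oral dosing, with oral doses of 10 and 50 mg/kg; plasma clearance and volume of distribution taken from the i.v. arm.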

[10] = system: Mus musculus; test: Hepatotoxicity in chimeric mouse with humanized liver infected with HBV genotype D assessed as decrease in human albumin level in mouse serum at 200 mg/kg, sc qd for 28 days; format: toxicity, organism-based; details: in vivo, 672 h
Method in brief: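 Cytotoxicity to human hepatocytes was judged in HBV genotype D-infected chimeric mice (≥70% human hepatocyte replacement) by tracking serum human albumin over time. Dosing was once daily for 28 days at 200 mg/kg s.c., with oral saline and oral entecavir 0.03 mg/kg as controls.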

[11] = AUC (0 to last) in C57BL/6 mouse at 2.5 mg/kg, iv by LC-MS/MS analysis; format: ADME, organism-based; set-up: dose 2.5 mg/kg, route intravenous, time 0 - last; details: in vivo
[12] = Drug uptake in C57BL/6 mouse plasma at 50 mg/kg, sc after 24 hrs by LC-MS/MS analysis; format: ADME, organism-based
Method in brief: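 C57BL/6 mice dosed subcutaneously once at 50 mg/kg, given to bypass first-pass metabolism; compound measured in plasma (ng/mL) and liver (ng/g) 24 h after dosing.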

[13] = Half life in humanized mouse at 200 mg/kg, sc measured on day 1 post dose by LC-MS/MS analysis; format: ADME, organism-based; details: in vivo
[14] = target: T1, Cytochrome P450 2C8 (Homo sapiens, UniProt P10632); test: Inhibition of CYP2C8 (unknown origin); format: ADME
T1 sequence (P10632 whole entry): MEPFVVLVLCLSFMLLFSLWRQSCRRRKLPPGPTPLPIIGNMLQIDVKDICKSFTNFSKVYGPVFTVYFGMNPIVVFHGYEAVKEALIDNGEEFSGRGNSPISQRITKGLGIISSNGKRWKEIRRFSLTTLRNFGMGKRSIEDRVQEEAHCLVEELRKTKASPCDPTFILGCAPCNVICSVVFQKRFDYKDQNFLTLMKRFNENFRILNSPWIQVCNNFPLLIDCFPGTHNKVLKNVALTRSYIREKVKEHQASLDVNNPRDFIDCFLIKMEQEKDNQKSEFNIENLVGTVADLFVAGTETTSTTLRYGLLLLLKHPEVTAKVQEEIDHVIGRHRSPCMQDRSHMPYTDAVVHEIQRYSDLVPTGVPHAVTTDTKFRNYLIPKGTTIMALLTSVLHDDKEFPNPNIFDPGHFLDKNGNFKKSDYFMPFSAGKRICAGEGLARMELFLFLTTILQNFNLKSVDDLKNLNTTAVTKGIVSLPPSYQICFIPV

[15] = system: HBV genotype D; test: Antiviral activity against HBV genotype D infected in chimeric mouse with humanized liver assessed as log reduction in viral DNA level in serum at 200 mg/kg, sc qd for 28 days by RT-PCR method; format: functional, hepatitis B virus genotype D
Method in brief: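 HBV genotype D-infected chimeric mice with humanized liver (human hepatocyte replacement index ≥70%, judged by serum human albumin). Dosing was once daily for 28 days: test article 200 mg/kg s.c., entecavir 0.03 mg/kg oral as positive control, and oral saline as negative control. The read-out was serum HBV DNA (copies/mL), given as mean log change from baseline at day 29.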

[16] = Unbound fraction in mouse plasma; format: ADME, cell-free
[17] = Tmax in humanized mouse at 200 mg/kg, sc measured on day 1 post dose by LC-MS/MS analysis; format: ADME, organism-based; details: in vivo
[18] = target: hERG (Homo sapiens, UniProt Q12809); test: Inhibition of human ERG at 3 uM by automated patch clamp assay (reference value: 14%)
[19] = Drug uptake in humanized mouse liver at 200 mg/kg, sc after 24 hrs by LC-MS/MS analysis; format: ADME, organism-based; details: read-out: Drug uptake
Method in brief: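 Uninfected humanized mice given 50 or 200 mg/kg subcutaneously once daily as a methocel suspension for 8 days; liver concentration measured 24 h after dosing.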

[20] = system: Hepatitis B virus; test: Antiviral activity against Hepatitis B virus infected in human HepG2.117 cells assessed as inhibition of viral DNA level after 3 days by real time PCR; format: functional, organism-based; details: HepG2.117, 72 h
[21] = AUC (0 to last) in C57BL/6 mouse at 10 mg/kg, po by LC-MS/MS analysis; format: ADME, organism-based; set-up: dose 10 mg/kg, time 0 - last, route oral; details: in vivo; method in brief: as §1
[22] = AUC (0 to 24 hrs) in humanized mouse at 50 mg/kg, sc for 8 days measured on day 8 post last dose by LC-MS/MS analysis; format: ADME, organism-based; set-up: time < 24 hr, dose 50 mg/kg, route subcutaneous; details: in vivo
[23] = system: HBV genotype D; test: Antiviral activity against HBV genotype D infected in human HepG2.2.15 cells assessed as inhibition of viral DNA level treated twice for 3 days measured after 6 days by real time PCR; format: functional, organism-based; details: Hepatitis B virus
[24] = Cmax in humanized mouse at 200 mg/kg, sc measured on day 1 post dose by LC-MS/MS analysis; format: ADME, organism-based; set-up: dose 200 mg/kg, route subcutaneous; details: in vivo
[25] = target: Core antigen (Hepatitis B virus) (UniProt Q03732); test: Induction of HBV Maleimidyl BoDIPY-FL-labeled capsid Cp*150 mutant aggregation incubated for 30 mins measured every 10 secs for 30 mins by fluorescence quenching assay
[26] = system: HBV genotype D; test: Antiviral activity against HBV genotype D infected in primary human hepatocytes assessed as inhibition of viral DNA level by qPCR analysis; format: functional, organism-based; details: Hepatitis B virus
Method in brief: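 Primary human hepatocytes isolated from naive chimeric mice with humanized liver and infected with HBV genotype D; HBV DNA in culture supernatant quantified by qPCR to derive EC50.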

[27] = Cmax in humanized mouse at 200 mg/kg, sc for 8 days measured on day 8 post last dose by LC-MS/MS analysis; format: ADME, organism-based; set-up: dose 200 mg/kg, route subcutaneous; details: in vivo
[28] = Half life in humanized mouse at 200 mg/kg, sc for 8 days measured on day 8 post last dose by LC-MS/MS analysis; format: ADME, organism-based; details: in vivo

Chain of Cytochrome P450 2D6 (P10635 whole entry): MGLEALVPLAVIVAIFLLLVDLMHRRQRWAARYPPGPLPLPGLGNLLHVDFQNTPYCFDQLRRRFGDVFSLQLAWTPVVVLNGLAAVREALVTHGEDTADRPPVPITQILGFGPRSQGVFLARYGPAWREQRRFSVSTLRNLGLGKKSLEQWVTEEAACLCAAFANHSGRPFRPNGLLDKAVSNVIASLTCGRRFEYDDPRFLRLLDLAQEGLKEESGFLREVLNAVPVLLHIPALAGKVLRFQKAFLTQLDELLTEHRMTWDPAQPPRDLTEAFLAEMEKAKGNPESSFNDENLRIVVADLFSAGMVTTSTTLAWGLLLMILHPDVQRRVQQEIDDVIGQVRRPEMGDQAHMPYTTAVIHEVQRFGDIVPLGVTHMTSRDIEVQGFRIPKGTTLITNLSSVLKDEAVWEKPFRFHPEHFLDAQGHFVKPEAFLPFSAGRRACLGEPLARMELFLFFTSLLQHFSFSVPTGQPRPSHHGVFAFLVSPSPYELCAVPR
Chain of Core antigen (Hepatitis B virus) (Q03732 as listed by the source): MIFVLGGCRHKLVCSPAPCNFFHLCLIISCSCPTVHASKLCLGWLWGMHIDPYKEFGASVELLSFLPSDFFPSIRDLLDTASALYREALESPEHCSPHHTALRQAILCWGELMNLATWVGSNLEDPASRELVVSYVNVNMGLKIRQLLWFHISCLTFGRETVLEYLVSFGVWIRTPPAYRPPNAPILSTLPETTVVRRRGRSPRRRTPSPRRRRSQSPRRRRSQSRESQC
Chain of hERG (Q12809 whole entry): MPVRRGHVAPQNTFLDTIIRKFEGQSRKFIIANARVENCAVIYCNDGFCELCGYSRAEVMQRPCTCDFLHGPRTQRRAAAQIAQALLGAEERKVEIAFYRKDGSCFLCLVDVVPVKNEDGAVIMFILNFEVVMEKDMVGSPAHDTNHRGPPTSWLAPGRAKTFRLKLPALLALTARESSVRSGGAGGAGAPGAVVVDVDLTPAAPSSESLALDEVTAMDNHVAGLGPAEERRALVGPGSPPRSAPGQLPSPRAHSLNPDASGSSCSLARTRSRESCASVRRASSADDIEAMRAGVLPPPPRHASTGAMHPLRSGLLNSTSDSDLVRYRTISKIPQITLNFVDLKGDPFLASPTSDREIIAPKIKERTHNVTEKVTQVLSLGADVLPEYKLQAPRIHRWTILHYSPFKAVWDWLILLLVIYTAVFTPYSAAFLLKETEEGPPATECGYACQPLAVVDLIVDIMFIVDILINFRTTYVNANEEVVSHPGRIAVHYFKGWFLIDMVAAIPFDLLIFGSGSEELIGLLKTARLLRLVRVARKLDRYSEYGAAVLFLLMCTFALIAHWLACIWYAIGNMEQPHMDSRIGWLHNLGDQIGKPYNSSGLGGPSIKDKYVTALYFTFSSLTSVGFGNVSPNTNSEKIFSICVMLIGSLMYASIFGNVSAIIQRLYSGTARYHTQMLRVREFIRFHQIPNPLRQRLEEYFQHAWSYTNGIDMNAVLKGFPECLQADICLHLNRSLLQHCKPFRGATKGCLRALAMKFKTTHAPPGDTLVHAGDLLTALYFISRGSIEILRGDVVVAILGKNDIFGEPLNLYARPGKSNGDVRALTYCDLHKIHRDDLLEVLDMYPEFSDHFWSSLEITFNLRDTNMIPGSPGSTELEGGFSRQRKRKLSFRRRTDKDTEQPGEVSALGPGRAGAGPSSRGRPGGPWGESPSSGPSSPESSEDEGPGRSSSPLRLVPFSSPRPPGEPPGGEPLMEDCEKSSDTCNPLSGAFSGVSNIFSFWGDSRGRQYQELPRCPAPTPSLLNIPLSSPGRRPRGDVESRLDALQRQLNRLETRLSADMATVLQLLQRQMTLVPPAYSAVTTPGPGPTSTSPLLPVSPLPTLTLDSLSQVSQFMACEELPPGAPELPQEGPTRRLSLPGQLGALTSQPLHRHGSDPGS

Cc1cc(NC(=O)c2cccc(S(=O)(=O)N[C@H]3CCOC3)c2)ccc1F
Tmax [1]: 48 min | Tmax [2]: 30 min | fraction unbound [3]: 0.081 | half-life [4]: 318 min | half-life [5]: 372 min | IC50 [6]: > 10 µM | IC50 [7]: > 10 µM | AUC(0-t) at 8 h [8]: 4750 ng·h/mL | half-life [9]: 66 min | Activity [10]: Non-Toxic | AUC(0-t) [11]: 1240 ng·h/mL | concentration at 24 h [12]: 102 ng/mL | half-life [13]: 336 min | IC50 [14]: > 10 µM | log(activity) [15]: 2.77 | fraction unbound [16]: 0.126 | Tmax [17]: 48 min | inhibition at 3 µM [18]: 31% | concentration at 24 h [19]: 4880 ng/g | EC50 [20]: 430 nM | AUC(0-t) [21]: 1990 ng·h/mL | AUC at 24 h [22]: 19200 ng·h/mL | EC50 [23]: 120 nM | Cmax [24]: 2110 ng/mL | Activity [25]: Active | EC50 [26]: 200 nM | Cmax [27]: 7700 ng/mL | half-life [28]: 726 min
